Bioassay records (PubChem)
Pf Dd2 inh: inhibitors of Plasmodium falciparum Dd2 growth; actives 2.3% (n = 94,000); P. falciparum Dd2 growth, SYBR Green, 72 h; hits give low values; activity change, % at 10 µM; in the data active = activity change below about -80%; inconclusive = no clear call, values can overlap the other calls
T cruzi growth-1: inhibitors of T. cruzi proliferation; inhibition, % at 8.34 µM; actives 5.9% (n = 77,000); AID 624255; T. cruzi beta-gal in NIH3T3, GalScreen luminescence, 90 h;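 active = mean inhibition above about 93%, with at least 55% of replicates each passing it, limit read from the data, passing the limit was not always enough; inconclusive = only one of those two conditions holds; inactive = neither condition holds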
IDH1 R132H inh: inhibitors of human IDH1 R132H. O75874. IDH1 R132H reductase, diaphorase/resazurin fluorescence, 60 min. inhibition, % at 10 µM. actives 0.18% (n = 70,000). AID 624101; in the data active = inhibition above about 34%; inconclusive = no clear call, values can overlap the other calls; inactive = below about 11%;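 note: 0% = DMSO and 100% = no enzyme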
Target sequence (O75874 whole entry R132H): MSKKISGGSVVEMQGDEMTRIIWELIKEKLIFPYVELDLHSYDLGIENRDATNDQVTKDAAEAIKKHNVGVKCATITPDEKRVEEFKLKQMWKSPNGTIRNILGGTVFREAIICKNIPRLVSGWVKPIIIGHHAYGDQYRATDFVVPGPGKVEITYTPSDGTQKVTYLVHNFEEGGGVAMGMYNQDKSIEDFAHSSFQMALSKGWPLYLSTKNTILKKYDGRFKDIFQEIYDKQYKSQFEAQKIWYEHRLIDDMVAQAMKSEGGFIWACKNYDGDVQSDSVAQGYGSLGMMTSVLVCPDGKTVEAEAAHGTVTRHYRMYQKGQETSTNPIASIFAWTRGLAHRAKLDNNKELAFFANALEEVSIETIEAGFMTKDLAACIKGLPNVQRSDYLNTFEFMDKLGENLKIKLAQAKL
GASC1 inh: inhibitors of human demethylase GASC-1 KDM4C. Q9H3R0. GST-KDM4C 2-372, H3K9me3 peptide, LANCE TR-FRET. inhibition, % at 12.5 µM. actives 0.15% (n = 96,000);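 active = mean replicate inhibition above about 25%, with at least 55% of replicates also reaching it, limit read from the data, passing the limit was not always enough; inconclusive = only one of those two conditions met; inactive = neither condition met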
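System: N-terminal GST-fused human GASC-1 (KDM4C) fragment, residues 2-372; amount: enzyme final amount 10 nM; incubation: reaction 30 min RT, detection step 1 h RT; medium: HEPES buffer, pH 7.5, plus ascorbate; technique: LANCE TR-FRET, Eu antibody, ULight-streptavidin, EDTA, ex 340 nm, em 618/671 nm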
T cruzi growth-2: blocks T. cruzi growth in NIH3T3 host cells | shares compounds with T cruzi growth-1 | T. cruzi beta-gal in NIH3T3, GalScreen luminescence, 90 h | inhibition, % at 8.35 µM | actives 72% (n = 5,600);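 active = mean replicate inhibition above about 95% and at least 55% of replicates individually reaching it, limit read from the data; inconclusive = only one of the two criteria is met; inactive = neither criterion is met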
T cruzi growth-3: blocks T. cruzi growth in NIH3T3 host cells. shares compounds with T cruzi growth-1. T. cruzi beta-gal in NIH3T3, GalScreen luminescence, 90 h. inhibition, % at 2.09 µM. actives 21% (n = 5,600). AID 651740;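 active = mean inhibition above about 95%, with at least 55% of replicates also reaching it, limit read from the data; inconclusive = meets just one of the two conditions; inactive = meets neither condition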;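 note: plate controls were neutral control median for no effect and positive control median for full effect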
NIH3T3 tox: NIH/3T3 (mouse) viability loss. shares compounds with T cruzi growth-1. NIH/3T3 viability, CellTiter-Glo ATP luminescence, 90 h. cytotoxicity (signal decrease), % at 8.35 µM. actives 14% (n = 5,600);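 active = mean signal decrease across replicates above about 35% based on untreated-well scatter, with enough replicates individually passing, limit read from the data; inconclusive = no rule stated though some were filed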;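 note: 0% = median of neutral control wells and 100% = median of positive control wells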
NIH3T3 tox 2: NIH/3T3 (mouse) viability loss; shares compounds with T cruzi growth-1; NIH/3T3 viability, CellTiter-Glo ATP luminescence, 90 h; inhibition, % at 24.9 µM; actives 56% (n = 5,600); AID 651744;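 active = mean loss of cell viability signal at or above a set limit, and enough replicates individually reaching it; inconclusive = meets only the mean limit or only the replicate share; inactive = meets neither condition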;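 note: 0% = median of neutral control wells and 100% = median of positive control wells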
An asterisk follows results filed as active; u = inconclusive; x = not tested or not shown; ! = not confirmed by another sample. Most compounds without a hit are left out; they make up all but 5.8% or so of the library.

SMILES	Pf Dd2 inh	T cruzi growth-1	IDH1 R132H inh	GASC1 inh	T cruzi growth-2	T cruzi growth-3	NIH3T3 tox	NIH3T3 tox 2
CO[C@@H]1CN(C)C(=O)c2ccc(NC(=O)Nc3ccccc3)cc2OC[C@@H](C)N(C(C)=O)C[C@H]1C	-14	x	x	0	x	x	x	x
C/C=C/c1ccc2c(c1)O[C@H](CN(C)Cc1cncnc1)[C@@H](C)CN([C@H](C)CO)S2(=O)=O	14	x	0	0	x	x	x	x
CN(C)c1ccc2c(c1)[C@@H]1C[C@H](CC(=O)NCc3ccc(Oc4ccccc4)cc3)O[C@@H](CO)[C@@H]1O2	-75	153*	-3	x	47	9	53*	55*
N#Cc1ccc(-c2ccc3c(c2)[C@H]2[C@H](CCN2C(=O)C2CCC2)[C@@H](CO)N3)cc1	-55	x	x	-2	x	x	x	x
C[C@H](CO)N1C[C@H](C)[C@@H](CN(C)Cc2ccc(C(=O)Nc3ccccc3N)cc2)OCc2cnnn2CCCC1=O	-14	110*	x	0	106*	89	4	u
C[C@H]1CN([C@@H](C)CO)C(=O)Cc2cc(NC(=O)Nc3ccc(F)cc3)ccc2O[C@@H]1CN(C)Cc1ccc(C(=O)O)cc1	10	72	1	0	x	x	x	x
CN(C)C(=O)c1cccc(-c2ccc([C@@H]3[C@H](CO)N4CCCCN(C(=O)C5CCC5)C[C@@H]34)cc2)c1	21	104*	x	-1	81	42	-8	23
C[C@@H]1CN([C@H](C)CO)C(=O)c2cc(NS(=O)(=O)c3ccc(F)cc3)ccc2O[C@@H](C)CCCCO[C@@H]1CN(C)S(=O)(=O)c1ccc(F)cc1	-73	107*	x	0	103*	72	-13	2
COc1ccc(S(=O)(=O)N2CCCCN3[C@H](C2)[C@@H](c2ccc(C#CCC(C)C)cc2)[C@@H]3CO)cc1	-18	65	x	0	x	x	x	x
COc1cccc(S(=O)(=O)N(C)C[C@@H]2Oc3cc(C#CCC(C)C)ccc3S(=O)(=O)N([C@@H](C)CO)C[C@H]2C)c1	u	96*	-4	0	103*	108*	43*	78*
COCCNC(=O)C[C@H]1C[C@H]2c3cc(NC(=O)NC4CCCC4)ccc3O[C@H]2[C@@H](CO)O1	15	-9	0	0	x	x	x	x
C[C@H](CO)N1C[C@H](C)[C@@H](CN(C)C(=O)c2ccc3c(c2)OCO3)Oc2cc(/C=C/c3ccccc3)ccc2S1(=O)=O	-71	119*	x	-4	104*	52	8	45*
C[C@@H]1CN([C@H](C)CO)C(=O)Cc2cc(NC(=O)Cn3cnnn3)ccc2O[C@H]1CN(C)Cc1ccncc1	10	48	3	0	x	x	x	x
O=C(Nc1ccccc1F)N1CCCCN2[C@H](C1)[C@H](c1ccc(/C=C/c3ccccc3)cc1)[C@@H]2CO	-14	116*	x	-1	110*	51	4	47*
CC(=O)N1CCCCN2[C@H](CO)[C@@H](c3ccc(-c4ccc(C)cc4)cc3)[C@@H]2C1	32	102*	x	1	74	18	41*	28*
C[C@H]1CN([C@@H](C)CO)C(=O)CCCn2cc(nn2)CO[C@@H]1CN(C)Cc1ccc(Cl)c(Cl)c1	20	-65	-1	0	x	x	x	x
CC(C)NC[C@H]1[C@@H](c2ccc(-c3cccc(F)c3)cc2)[C@@H](CO)N1CC1CC1	-22	109*	x	0	68	12	-1	105*
C[C@@H]1CN([C@@H](C)CO)C(=O)c2cc(C#CC3CCCCC3)cnc2O[C@H]1CN(C)S(=O)(=O)c1ccc(F)cc1	-39	101*	8	12	105*	98*	21	99*
Cc1noc(C)c1S(=O)(=O)Nc1ccc2c(c1)C(=O)N([C@@H](C)CO)C[C@@H](C)[C@H](CN(C)C(=O)Nc1ccc(C(F)(F)F)cc1)OCCCC[C@@H](C)O2	-14	106	2	0	x	x	x	x
C[C@@H]1CCCCO[C@H](CN(C)C(=O)Nc2cccc3ccccc23)[C@@H](C)CN([C@H](C)CO)C(=O)c2cc(NC(=O)Nc3cccc4ccccc34)ccc2O1	-48	8	-4	1	x	x	x	x
C[C@H](CO)N1C[C@H](C)[C@@H](CN(C)Cc2ccncc2)Oc2c(NC(=O)CCCCCC(=O)Nc3ccccc3N)cccc2C1=O	-29	46	x	-1	x	x	x	x
C[C@@H]1CCCCO[C@H](CN(C)Cc2ccc3c(c2)OCO3)[C@H](C)CN([C@@H](C)CO)C(=O)c2cc(NC(=O)Nc3ccc(C(F)(F)F)cc3)ccc2O1	-86*	122*	-1	-1	96*	116*	122*	104*
CCCC#Cc1ccc([C@H]2[C@@H](CO)N3CCCCN(C(=O)NC4CCCC4)C[C@H]23)cc1	-79	u	x	0	106*	81	44*	103*
N#C[C@@H]1[C@@H](c2ccc(C#CC3CCCC3)cc2)[C@@H](CO)N1S(=O)(=O)c1ccccc1	-30	99*	x	0	102*	u	46*	102*
C[C@@H]1CCCCO[C@@H](CN(C)Cc2ccc(C(F)(F)F)cc2)[C@H](C)CN([C@@H](C)CO)C(=O)c2cc(NC(=O)Nc3ccc(F)cc3)ccc2O1	-54	94	2	0	x	x	x	x
SMILES	Pf Dd2 inh	T cruzi growth-1	IDH1 R132H inh	GASC1 inh	T cruzi growth-2	T cruzi growth-3	NIH3T3 tox	NIH3T3 tox 2
CCOC(=O)c1c(NC(=O)Cn2cnc3sc(-c4ccccc4)cc3c2=O)sc2c1CCCC2	x	x	1	x	x	x	x	x
CC(=O)N1CCCCN2[C@H](C1)[C@H](c1ccc(-c3ccc(F)cc3)cc1)[C@@H]2CO	-1	41	x	1	x	x	x	x
Cc1ccc(S(=O)(=O)N(C)C[C@@H]2OCCCC[C@H](C)Oc3ccc(NS(=O)(=O)c4ccc(Cl)cc4)cc3C(=O)N([C@@H](C)CO)C[C@@H]2C)cc1	-41	118*	3	-1	104*	115*	-5	-18
Cc1ccc(-c2ccc3c(c2)O[C@H](CN(C)Cc2ccncc2)[C@H](C)CN([C@@H](C)CO)S3(=O)=O)cc1	-12	119*	x	3	90	80	u	99*
C[C@@H]1CCCCO[C@H](CN(C)S(=O)(=O)c2ccc(F)cc2)[C@H](C)CN([C@H](C)CO)C(=O)c2cc(NS(=O)(=O)c3ccccc3)ccc2O1	-46	104*	x	-2	114*	79	18	7
Cc1ccccc1S(=O)(=O)N1CC[C@@H]2[C@H]1c1cc(-c3ccccc3F)ccc1N[C@@H]2CO	2	-11	x	0	x	x	x	x
